Data set [1] has as its target GABA-A receptor; anion channel. In words: Binding affinity for Gamma-aminobutyric acid A receptor from rat brain in the presence of radioligand [35S]- TBPS. The method, boiled down: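 [35S]TBPS displacement in rat brain membranes (picrotoxin site of GABA-A receptors). Compounds dissolved in DMSO, final DMSO ≤2.5%. IC50 from at least three experiments in triplicate, mean ± SEM.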

The nature of data set [2]: Protective index, measure of ratio of TD50 and ED50. The data set is classed as functional. A digest of the protocol: (§1)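 Protective index calculated as TD50 (rotorod) divided by ED50 in the PTZ or MES mouse seizure test.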
For data set [3], the species on record is Mus musculus. Nature of the data set: Anticonvulsant activity in mice against pentylenetetrazole (PTZ) induced clonic seizures. It is filed as functional. The method, boiled down: (§2)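 At least four groups of six mice each. Where these could not be calculated, the […] and lowest all-protected doses are given instead.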
Data set [4] is described as follows: Protective index, measure of ratio of TD50 and ED50 of PTZ. The data set is classed as functional. The method, boiled down:
as §1

Data set [5] in a line: Neurotoxicity in mice was assessed by rotarod test. The settings on record: mouse, in vivo. The data set is classed as toxicity.
Data set [6] deals with T1, GABA-A receptor; anion channel (Rattus norvegicus) (UniProt O09028+P15431+P18506+P18508+P19969+P20236+P23574+P23576+P28471+P28473+P30191+P62813+P63079+P63138+Q91ZM7+Q9ES14). Nature of the data set: Induced percentage potentiation of 3 uM GABA-mediated current at rat brain Gamma-aminobutyric acid A receptor (8 cells). It is filed as functional.
Data set [7] deals with T1, GABA-A receptor; anion channel (Rattus norvegicus). In words: Induced percentage potentiation of 3 uM GABA-mediated current at rat brain Gamma-aminobutyric acid A receptor (8 cells) at 1 mM in the presence of 3 mM alpha-IMGBL (picrotoxin antagonist). The data set is classed as functional.
Data set [8] is described as follows: Protective index, measure of ratio of TD50 and ED50 of MES. The data set is classed as functional. A digest of the protocol: as §1
The species entered for data set [9] is Mus musculus. In words: Anticonvulsant activity in mice against maximal electroshock (MES) induced tonic hindlimb seizures. It is filed as functional. The method, boiled down:
as §2
(In the maximal electroshock model the usual endpoint is tonic extension of the hind limbs.)

Data set [10] deals with T1, GABA-A receptor; anion channel (Rattus norvegicus). Nature of the data set: Antagonism (300 uM) induced potentiation of 3 uM Gamma-aminobutyric acid A receptor mediated current by picrotoxin antagonist (alpha-IMGBL) at a dose 3 mM on 5 rat brain cells. It is filed as functional, tissue-based. Further details: scale not given: the % may be the effect or the level left.

Molecules are shown by their SMILES. A value given as a limit tells only on which side of the number the result lay.

One may read the IC50 as the concentration that inhibits the measured activity by half. Usually ED50 stands for the midpoint of the dose-response relation. What is called TD50 is the dose at which the toxic effect under study appears in half of the subjects.

As for `O=C1CCCS1` [THIOBUTYROLACTONE], the IC50 in data set [1] came out at 0.33 mM.
On the same count and under the same terms, the figure for `CCC1(C)CCNC1=O` (stereo unspecified) is 12.1 mM.
On to `CCC1(C)CC(=O)NC1=O` (stereo unspecified) [ETHOSUXIMIDE], for which the PI in data set [2] turned out to be 2.35. The 50% effect level in the data set filed under Mus musculus [3] (ED50) was put at a dose of 161 mg/kg.
For the compound `CCC1(CC)CCNC1=O`, the PI in data set [4] is 5.65. In addition, the TD50 in data set [5] came out at 260 mg/kg. The Activity in data set [6] was found to be 137%; in data set [7] it was 108%. The IC50 in data set [1] was found to be 5.81 mM.
Consider `O=C1NCCC1Cc1ccccc1` (stereo unspecified), for which, in data set [8], the PI is 3.51. Further, the TD50 in [5] was 144 mg/kg. Also, the IC50 in [1] was 2.44 mM.
For the compound `CCC1CCNC1=O` (stereo unspecified), the IC50 in data set [1] is 48.1 mM.
With `CC(C)(C)C1(C)CCNC1=O` (stereo unspecified), the TD50 in data set [5] is more than 300 mg/kg. In [1], the IC50 was 3.26 mM.
Turning to `O=C1NCCC12CCCC2`, in data set [5], the TD50 was found to be 307 mg/kg. The IC50 in data set [1] amounted to 12.1 mM.
Turning to `CCCC(CCC)C(=O)O` [VALPROIC ACID], the PI in data set [2] stood at 2.12. Further, it took a dose of 133 mg/kg to reach the 50% effect level in the data set listed under Mus musculus [3] (ED50).
Turning to `CCC1(c2ccccc2)C(=O)NC(=O)NC1=O` [PHENOBARBITAL], the PI in [2] was determined as 4. The compound also gave an ED50 in the data set listed under Mus musculus [3] of 22 mg/kg.
The compound `CC1(C)CCNC1=O` registered an ED50 in the data set listed under Mus musculus [9] of more than 600 mg/kg. Further, in data set [5], the TD50 was more than 600 mg/kg. In data set [1], the IC50 was 32.4 mM.
In data set [5], `CC1CCNC1=O` (stereo unspecified) gave a TD50 of more than 900 mg/kg.
For the compound `CCC1(C(C)C)CCNC1=O` (stereo unspecified), the TD50 in [5] worked out at 207 mg/kg. In addition, the IC50 in data set [1] worked out at 2.62 mM.
The compound `O=C1CCCN1` [2-PYRROLIDONE] had a TD50 in data set [5] of more than 900 mg/kg.
Consider `CC(C)C1(C)CCNC1=O` (stereo unspecified), for which the IC50 in data set [1] was determined as 6.86 mM.
Turning to `CC1(Cc2ccccc2)CCNC1=O` (stereo unspecified), the IC50 in data set [1] came out at 0.85 mM.
As to `CCC1(Cc2ccccc2)CCNC1=O` (stereo unspecified), the Activity in data set [10] is 98%.
